Reference: publication PMC6858491 (ACS chemical biology, 2019)

Tested on: Jurkat cells
Experiment: Apoptotic protection assay
Format: cell-based
Conditions: 20 µM inhibitor for 3 h before 10 ng/mL MegaFasL, CellTiter-Glo
Summary of the method: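 Jurkat A3 cells were grown near confluence (10% FBS, pen/strep/glutamine, 37 °C, 5% CO2), resuspended in fresh medium, and plated at 10,000 cells/well. They were then given test compound (20 µM, or a concentration series with 30 min pretreatment) or DMSO vehicle, for set times before or after 10 ng/mL MegaFasL. Viability was read by CellTiter-Glo 3 h after induction.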

Z-D^ME^MVD^M-FMK [0^M]
protection from extrinsic apoptosis (cellular viability): able to preserve cellular viability
